The record followed here is ChEMBL document CHEMBL1255291, “Potent antimalarial activity of histone deacetylase inhibitor analogues” (Antimicrob Agents Chemother, 2008).

For orientation: IC50 means the midpoint of a concentration-inhibition curve.

The test system of data set [1] is Plasmodium falciparum. Description: Antimalarial activity against chloroquine-resistant Plasmodium falciparum Dd2 infected in O+ human erythrocytes by [3H]hypoxanthine incorporation assay. The format is functional, organism-based. In short, it runs like this:
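Parasites cultured in O+ human erythrocytes in RPMI 1640 with 10% heat-inactivated human serum. Synchronous ring-stage infected cells were set at 0.25% parasitemia and 2.5% hematocrit, and growth was measured by [3H]hypoxanthine incorporation. IC50 was taken against DMSO controls by linear interpolation of inhibition curves. Chloroquine served as the internal control. Triplicate wells, at least four separate occasions.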

The test system of data set [2] is Plasmodium falciparum. As to the kind of experiment: Antimalarial activity against chloroquine-sensitive Plasmodium falciparum 3D7 infected in O+ human erythrocytes by [3H]hypoxanthine incorporation assay. The format is functional, organism-based. Particulars: 3D7, 3 h.
The nature of data set [3]: Toxicity in neonatal foreskin fibroblasts. The format is ADME, cell-based. Particulars: Fibroblast.
A short description of data set [4]: Selectivity index, ratio of IC50 for neonatal foreskin fibroblasts to IC50 for chloroquine-resistant Plasmodium falciparum Dd2.
Data set [5] in a line: Selectivity index, ratio of IC50 for neonatal foreskin fibroblasts to IC50 for chloroquine-sensitive Plasmodium falciparum 3D7.
Data set [6] deals with Plasmodium falciparum. Description: Antimalarial activity against Plasmodium falciparum. The format is functional, organism-based. In short, it runs like this:
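Dd2 and 3D7 grown in O-positive human erythrocytes, RPMI 1640 with 10% heat-inactivated human serum. Synchronous ring-stage infected cells, 0.25% parasitemia, 2.5% hematocrit; growth read as [3H]hypoxanthine incorporation versus DMSO controls. IC50 taken by linear interpolation of inhibition curves. Chloroquine as internal control; triplicate wells, at least four separate occasions.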

For data set [7], the system named is Plasmodium falciparum. As to the kind of experiment: Antimalarial activity against Plasmodium falciparum infected in O+ human erythrocytes assessed as reduction in parasites at ring stage at 50 nM after 48 hrs by Giemsa staining based microscopy. The format is functional, organism-based. The method in brief:
(§1)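 Synchronous Dd2-infected erythrocytes at ring (~18 h postinvasion), trophozoite (~26 h) or schizont (~38 h) stage, starting parasitemia 0.2–1.0%, exposed to 50 or 200 nM; DMSO (<0.05%) vehicle controls. Parasitemia counted on Giemsa-stained thin smears over 2–4 days, at least 1,000 erythrocytes by two counters. 48 h means compared by ANOVA; three independent experiments.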

The test system of data set [8] is Plasmodium falciparum. As to the kind of experiment: Antimalarial activity against Plasmodium falciparum infected in O+ human erythrocytes assessed as reduction in parasites at trophozoites stage at 200 nM after 48 hrs by Giemsa staining based microscopy. The format is functional, organism-based. The method in brief:
as §1

The subject of data set [9] is Plasmodium falciparum. As to the kind of experiment: Antimalarial activity against Plasmodium falciparum infected in O+ human erythrocytes assessed as reduction in parasites at trophozoites stage at 50 nM after 48 hrs by Giemsa staining based microscopy. The format is functional, organism-based. In short, it runs like this:
as §1

The subject of data set [10] is Plasmodium falciparum. Description: Antimalarial activity against Plasmodium falciparum infected in O+ human erythrocytes assessed as reduction in parasites at schizonts stage at 200 nM after 48 hrs by Giemsa staining based microscopy. The format is functional, organism-based. In short, it runs like this:
as §1

Data set [11] deals with Plasmodium falciparum. As to the kind of experiment: Antimalarial activity against Plasmodium falciparum infected in O+ human erythrocytes assessed as reduction in parasites at schizonts stage at 50 nM after 48 hrs by Giemsa staining based microscopy. The format is functional, organism-based. In short, it runs like this:
as §1

Data set [12] concerns Plasmodium falciparum. Description: Inhibition of HDAC in Plasmodium falciparum Dd2 infected in O+ human erythrocytes assessed as alteration of histone acetylation at 20 to 500 nM after 3.5 hrs by Westen blot. The format is organism-based. The method in brief:
(§2)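 Late-trophozoite Dd2-infected erythrocytes (3 x 10^9) treated 3.5 h at 37°C at 20, 100 or 500 nM, DMSO vehicle controls. Saponin lysis, histones acid-extracted in 0.5 M HCl, acetone-precipitated, run on 15% SDS-PAGE (silver stain for loading). Western blot with anti-tetra-acetyl histone H4 antiserum (1:2,000), then HRP anti-rabbit (1:5,000).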

In data set [13] the test system is Plasmodium falciparum. Description: Antimalarial activity against Plasmodium falciparum infected in O+ human erythrocytes assessed as reduction in parasites at ring stage at 200 nM after 48 hrs by Giemsa staining based microscopy. The format is functional, organism-based. In short, it runs like this:
as §1

The test system of data set [14] is Plasmodium falciparum. Description: Inhibition of HDAC in Plasmodium falciparum Dd2 infected in O+ human erythrocytes assessed as alteration of histone acetylation at 500 nM after 3.5 hrs by Westen blot. The format is organism-based. In short, it runs like this: as §2
The test system of data set [15] is Plasmodium falciparum. Description: Antimalarial activity against chloroquine-resistant Plasmodium falciparum W2 infected in O+ human erythrocytes by [3H]hypoxanthine incorporation assay. The format is functional, organism-based.
Data set [16] concerns Plasmodium falciparum. Description: Antimalarial activity against chloroquine-sensitive Plasmodium falciparum D6 infected in O+ human erythrocytes by [3H]hypoxanthine incorporation assay. The format is functional, organism-based.
Data set [17] in a line: Toxicity in african green monkey Vero cells. The format is cell-based. The note with it: African green monkey (Chlorocebus sabaeus).
Data set [18] is described as follows: Selectivity index, ratio of IC50 for african green monkey (Cercopithecus aethiops) Vero cells to IC50 for chloroquine-resistant Plasmodium falciparum W2. The format is toxicity, cell-based. Particulars: read-out: Ratio IC50.
Data set [19] is described as follows: Selectivity index, ratio of IC50 for african green monkey (Cercopithecus aethiops) Vero cells to IC50 for chloroquine-sensitive Plasmodium falciparum D6. The note with it: read-out: Ratio IC50. The format is toxicity, cell-based.
A short description of data set [20]: Toxicity in human WI38 cells. The format is cell-based, WI-38.
A short description of data set [21]: Toxicity in breast fibroblasts. The format is cell-based. Particulars: Fibroblast.
A short description of data set [22]: Selectivity index, ratio of IC50 for human WI38 cells to IC50 for chloroquine-resistant Plasmodium falciparum Dd2.
Data set [23] in a line: Selectivity index, ratio of IC50 for human WI38 cells to IC50 for chloroquine-sensitive Plasmodium falciparum 3D7.

Calls of active or inactive are those of the source. No cut-off for these calls is given here.

Regarding `O=C(CCCCC[C@H](NC(=O)c1ccc(Br)cc1)C(=O)Nc1ccc(-c2ccccc2)cc1)NO`, the figures for the IC50 (with Plasmodium falciparum [1]; with Plasmodium falciparum [2]; in data set [3]) were 0.041 µM, 0.022 µM and 0.19 µM, respectively. The entries for the “Ratio IC50” value in data set [4] and in data set [5] were 5 and 9, respectively.
`CN(C)c1ccc(NC(=O)[C@H](CSCCCC(=O)NO)NC(=O)c2ccc(N(C)C)cc2)cc1`: the figures for the IC50 (in the data set on Plasmodium falciparum [1]; in data set [3]) were 0.048 µM and 0.6 µM, respectively. In addition, the “Ratio IC50” value in [4] was determined as 12.
Compound `O=C(CCCCCCCC(=O)NO)NO` [AZELAIC BIS HYDROXAMIC ACID] returned a 50% inhibitory concentration (IC50) in the data set with Plasmodium falciparum [6] of 3.2 µM.
Turning to `CC(NC(=O)c1ccccc1/N=C/c1c(O)ccc2ccccc12)c1ccccc1` (stereo not given) [SIRTINOL], the IC50 with Plasmodium falciparum [1] was 9.1 µM; with Plasmodium falciparum [2], 12.9 µM; in data set [3] it was more than 25 µM. Besides, the “Ratio IC50” value in data set [4] came to 2.7; in data set [5] it was 1.9.
Taken in the same sequence, the figures for `O=C(/C=C/c1ccccc1)N[C@@H](CCCCCC(=O)NO)C(=O)NCc1ccccc1` were 0.102 µM, 0.034 µM, 4.01 µM, 39 and 118.
For the compound `CN(C)c1ccc(C(=O)N[C@@H](CSCCCC(=O)NO)C(=O)Nc2ccc(-c3ccccc3)cc2)cc1`, the IC50 was determined as 0.128 µM in the data set with Plasmodium falciparum [1] and 0.32 µM in [3]. Further, in data set [4], the “Ratio IC50” value came to 3.
As for `O=C(CCCCC[C@H](NC(=O)OCc1ccccc1)C(=O)Nc1ccc(-c2ccccc2)cc1)NO`, the IC50 in the data set with Plasmodium falciparum [1] came out at 0.105 µM; in the data set with Plasmodium falciparum [2], 0.029 µM; in [3], 2.2 µM. Besides, the “Ratio IC50” value was 21 in data set [4] and 76 in data set [5].
In the case of `O=C(CCCCC[C@H](NC(=O)c1cc2ccccc2[nH]1)C(=O)Nc1cccc2cccnc12)NO`, the values for the IC50 (in the data set on Plasmodium falciparum [1]; in the data set on Plasmodium falciparum [2]; in data set [3]) were 0.033 µM, 0.013 µM and 0.337 µM, respectively. Further, the “Ratio IC50” value stood at 10 in [4] and 26 in data set [5]. The inhibition entry with Plasmodium falciparum [7], in the data set with Plasmodium falciparum [8], in the data set with Plasmodium falciparum [9], in the data set with Plasmodium falciparum [10], in the data set with Plasmodium falciparum [11] and in the data set with Plasmodium falciparum [12] was “Active” each time. Also, in the data set on Plasmodium falciparum [13], the inhibition result is “Active”.
In the case of `CC(/C=C/C(=O)NO)=C\[C@@H](C)C(=O)c1ccc(N(C)C)cc1` [TRICHOSTATIN], the 50% inhibitory concentration (IC50) in the data set on Plasmodium falciparum [1] was 0.008 µM; with Plasmodium falciparum [2], 0.011 µM; in data set [3] it was 0.2 µM. Also, the figures for the “Ratio IC50” value in data set [4] and in data set [5] were 25 and 18, respectively. The inhibition entry in the data set with Plasmodium falciparum [8], with Plasmodium falciparum [10], in the data set with Plasmodium falciparum [14] and in the data set with Plasmodium falciparum [13] was “Active” throughout.
Consider `CN(C)c1ccc(C(=O)N[C@@H](CCCCCC(=O)NO)C(=O)Nc2cccc3cccnc23)cc1`, for which the IC50 in the data set with Plasmodium falciparum [1] is 0.071 µM; with Plasmodium falciparum [2], 0.019 µM; in [3], 0.57 µM. For the same compound, the “Ratio IC50” value in [4] was 8; in data set [5], 30.
On to `CC(C)(C)OC(=O)N[C@@H](CCCCCS)C(=O)NC1CCCC1`, for which the IC50 with Plasmodium falciparum [1] came to 19.9 µM; in the data set on Plasmodium falciparum [2], 15.2 µM.
On to `O=C(CCCCC[C@H](NC(=O)c1ccc(Br)cc1)C(=O)NCc1ccccc1)NO`, for which the values for the IC50 (with Plasmodium falciparum [1]; in the data set on Plasmodium falciparum [2]; in data set [3]) were 0.334 µM, 0.091 µM and 5.86 µM, respectively. Also, the “Ratio IC50” value in data set [4] is recorded as 17; in data set [5], 64.
`CN(C)c1ccc(C(=O)N[C@@H](CSCCCC(=O)NO)C(=O)NC2CCCc3ccccc32)cc1` (stereo not given in full): the IC50 was determined as 0.305 µM in the data set on Plasmodium falciparum [1] and 2.2 µM in data set [3]. In addition, the “Ratio IC50” value in data set [4] was 7.
Consider `O=C(CCCCCCC(=O)NO)NO` [SUBEROHYDROXAMIC ACID], for which the IC50 with Plasmodium falciparum [15] was 1.78 µM; in the data set on Plasmodium falciparum [16], 0.94 µM; in data set [17] it was more than 20 µM. The selectivity ratio in data set [18] and in [19] was more than 21 in each case.
As to `Nc1ccccc1NC(=O)c1ccc(CNC(=O)OCc2cccnc2)cc1` [ENTINOSTAT], the IC50 in the data set with Plasmodium falciparum [1] was 7.8 µM; in the data set on Plasmodium falciparum [2], 8.3 µM; in data set [20] it was more than 20 µM; in data set [21], 20 µM. Besides, the selectivity ratio is more than 2.6 in data set [22] and more than 2.4 in data set [23].
As to `O=C(/C=C/c1ccccc1)N[C@@H](CCCCCC(=O)NO)C(=O)Nc1cccc2cccnc12`, the IC50 with Plasmodium falciparum [1] was determined as 0.039 µM; with Plasmodium falciparum [2], 0.015 µM; in data set [3], 1.24 µM. In addition, the “Ratio IC50” value in [4] is 32; in [5], 83. Further, the inhibition entry in the data set on Plasmodium falciparum [7], in the data set with Plasmodium falciparum [8], with Plasmodium falciparum [9], in the data set on Plasmodium falciparum [10], with Plasmodium falciparum [11] and with Plasmodium falciparum [12] was “Active” each time. Further, in the data set with Plasmodium falciparum [13], the inhibition entry was “Active”.
As for `CN(C)c1ccc(C(=O)N[C@@H](CSCCCC(=O)NO)C(=O)NCc2ccccc2)cc1`, the IC50 with Plasmodium falciparum [1] came out at 0.169 µM; in [3], 0.35 µM. The “Ratio IC50” value in data set [4] is 2.
The matching figures for `O=C(/C=C\c1ccccc1)N[C@@H](CSCCCC(=O)NO)C(=O)NCc1ccccc1`: 0.339 µM, 0.8 µM and 2.
Consider `O=C(CCCCC[C@H](NC(=O)c1cc2ccccc2[nH]1)C(=O)NCc1ccccc1)NO`, for which the IC50 is 0.063 µM with Plasmodium falciparum [1], 0.034 µM in the data set on Plasmodium falciparum [2] and 1.26 µM in [3]. Further, the “Ratio IC50” value came to 20 in [4] and 37 in data set [5].
Regarding `O=C(CCCSC[C@H](NC(=O)c1ccc(Br)cc1)C(=O)NCc1ccccc1)NO`, the figures for the IC50 (in the data set on Plasmodium falciparum [1]; in [3]) were 0.125 µM and 0.83 µM, respectively. Moreover, in [4], the “Ratio IC50” value is on record as 13.
